Results: ChEMBL document CHEMBL2311361, “Diminutive effect on T and B-cell proliferation of non-cytotoxic α-santonin derived 1,2,3-triazoles: a report” (Eur J Med Chem, 2013)

System: not listed separately
Assay: Cytotoxicity against in Balb/c mouse T cells at 10^-5 M after 48 hrs by MTT assay
Type: cell-based
Settings: t-cell, 10 µM
In short: (§1)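 Spleens taken aseptically from Balb/c mice (18–22 g). Single-cell suspension made in incomplete RPMI, RBCs lysed with Tris-ammonium chloride, cells washed, resuspended in complete RPMI and checked for viability by trypan blue. Cells seeded at 1 × 10⁶ cells/mL. Compounds in DMSO tested at 1×10⁻⁴, 1×10⁻⁵ and 1×10⁻⁶ M, 48 h, 37 °C, 5% CO₂.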
In the case of CC(=O)Oc1cc(C)c2c(c1C)[C@@H]1OC(=O)[C@@H](C)[C@@H]1CC2, the Activity is reported as “Non-toxic”. With Cc1cc(OCc2cnnn2-c2ccc3ccccc3c2)c(C)c2c1CC[C@H]1[C@H](C)C(=O)O[C@@H]21 the Activity was “Non-toxic”. For Cc1cc(OCc2cnnn2-c2ccc(F)cc2)c(C)c2c1CC[C@H]1[C@H](C)C(=O)O[C@@H]21, the Activity was “Non-toxic”. For Cc1cc(OCc2cnnn2-c2ccc(Br)c3ccccc23)c(C)c2c1CC[C@H]1[C@H](C)C(=O)O[C@@H]21, the Activity was “Toxic”.

System: not listed separately
Assay: Immunosuppressive activity in Balb/c mouse T cells assessed as inhibition of concanavalin A-induced cell proliferation at 10^-4 M after 48 hrs by MTT assay
Type: functional
Settings: not given
In short: as §1
Cc1cc(OCc2cnnn2-c2ccc(Br)c3ccccc23)c(C)c2c1CC[C@H]1[C@H](C)C(=O)O[C@@H]21 showed an inhibition at 100 µM of 10%.

System: not listed separately
Assay: Immunosuppressive activity in Balb/c mouse B cells assessed as inhibition of LPS-induced cell proliferation at 10^-4 M after 48 hrs by MTT assay
Type: functional
Settings: not given
In short: as §1
CC(=O)Oc1cc(C)c2c(c1C)[C@@H]1OC(=O)[C@@H](C)[C@@H]1CC2 gave an inhibition at 100 µM of -36.8%. Cc1cc(OCc2cnnn2-c2ccc3ccccc3c2)c(C)c2c1CC[C@H]1[C@H](C)C(=O)O[C@@H]21 gave an inhibition at 100 µM of 1.7%. Cc1cc(OCc2cnnn2-c2ccc(F)cc2)c(C)c2c1CC[C@H]1[C@H](C)C(=O)O[C@@H]21 gave an inhibition at 100 µM of 2.85%.

System: not listed separately
Assay: Immunosuppressive activity in Balb/c mouse B cells assessed as inhibition of LPS-induced cell proliferation at 10^-5 M after 48 hrs by MTT assay
Type: functional
Settings: not given
In short: as §1
For CC(=O)Oc1cc(C)c2c(c1C)[C@@H]1OC(=O)[C@@H](C)[C@@H]1CC2, the inhibition at 10 µM was 25.6%. Work on Cc1cc(OCc2cnnn2-c2ccc3ccccc3c2)c(C)c2c1CC[C@H]1[C@H](C)C(=O)O[C@@H]21 yielded an inhibition at 10 µM of 23.1%. Work on Cc1cc(OCc2cnnn2-c2ccc(Br)c3ccccc23)c(C)c2c1CC[C@H]1[C@H](C)C(=O)O[C@@H]21 yielded an inhibition at 10 µM of 17.1%.

System: not listed separately
Assay: Immunostimulant activity in Balb/c mouse T cells assessed as inhibition of concanavalin A-induced cell proliferation at 10^-4 M after 48 hrs by MTT assay
Type: functional
Settings: Mus musculus, Balb/c, T-cell, 48 h
In short: as §1
With CC(=O)Oc1cc(C)c2c(c1C)[C@@H]1OC(=O)[C@@H](C)[C@@H]1CC2 the inhibition at 100 µM was 47.6%. Molecule Cc1cc(OCc2cnnn2-c2ccc3ccccc3c2)c(C)c2c1CC[C@H]1[C@H](C)C(=O)O[C@@H]21 has an inhibition at 100 µM of 13.4%. Cc1cc(OCc2cnnn2-c2ccc(F)cc2)c(C)c2c1CC[C@H]1[C@H](C)C(=O)O[C@@H]21 gave an inhibition at 100 µM of 70%.

System: not listed separately
Assay: Cytotoxicity against in Balb/c mouse B cells at 10^-5 M after 48 hrs by MTT assay
Type: cell-based
Settings: 10 µM
In short: as §1
With CC(=O)Oc1cc(C)c2c(c1C)[C@@H]1OC(=O)[C@@H](C)[C@@H]1CC2 the Activity was “Non-toxic”. With Cc1cc(OCc2cnnn2-c2ccc3ccccc3c2)c(C)c2c1CC[C@H]1[C@H](C)C(=O)O[C@@H]21 the Activity was “Non-toxic”. For Cc1cc(OCc2cnnn2-c2ccc(F)cc2)c(C)c2c1CC[C@H]1[C@H](C)C(=O)O[C@@H]21, the Activity was “Non-toxic”. For Cc1cc(OCc2cnnn2-c2ccc(Br)c3ccccc23)c(C)c2c1CC[C@H]1[C@H](C)C(=O)O[C@@H]21, the Activity was “Toxic”.

System: not listed separately
Assay: Immunostimulant activity in Balb/c mouse B cells assessed as inhibition of LPS-induced cell proliferation at 10^-4 M after 48 hrs by MTT assay
Type: functional
Settings: not given
In short: as §1
Cc1cc(OCc2cnnn2-c2ccc(Br)c3ccccc23)c(C)c2c1CC[C@H]1[C@H](C)C(=O)O[C@@H]21 gave an inhibition at 100 µM of 12.8%.

System: not listed separately
Assay: Immunostimulant activity in Balb/c mouse T cells assessed as inhibition of concanavalin A-induced cell proliferation at 10^-6 M after 48 hrs by MTT assay
Type: functional
Settings: not given
In short: as §1
Molecule CC(=O)Oc1cc(C)c2c(c1C)[C@@H]1OC(=O)[C@@H](C)[C@@H]1CC2 has an inhibition at 1 µM of 18.3%. In the case of Cc1cc(OCc2cnnn2-c2ccc3ccccc3c2)c(C)c2c1CC[C@H]1[C@H](C)C(=O)O[C@@H]21, the inhibition at 1 µM is reported as 12.2%. Molecule Cc1cc(OCc2cnnn2-c2ccc(F)cc2)c(C)c2c1CC[C@H]1[C@H](C)C(=O)O[C@@H]21 has an inhibition at 1 µM of 12.8%. Work on Cc1cc(OCc2cnnn2-c2ccc(Br)c3ccccc23)c(C)c2c1CC[C@H]1[C@H](C)C(=O)O[C@@H]21 yielded an inhibition at 1 µM of 30%.

System: not listed separately
Assay: Immunostimulant activity in Balb/c mouse B cells assessed as inhibition of LPS-induced cell proliferation at 10^-6 M after 48 hrs by MTT assay
Type: functional
Settings: not given
In short: as §1
With Cc1cc(OCc2cnnn2-c2ccc3ccccc3c2)c(C)c2c1CC[C@H]1[C@H](C)C(=O)O[C@@H]21 the inhibition at 1 µM was 7.69%. Cc1cc(OCc2cnnn2-c2ccc(F)cc2)c(C)c2c1CC[C@H]1[C@H](C)C(=O)O[C@@H]21 showed an inhibition at 1 µM of 11.4%. Molecule Cc1cc(OCc2cnnn2-c2ccc(Br)c3ccccc23)c(C)c2c1CC[C@H]1[C@H](C)C(=O)O[C@@H]21 has an inhibition at 1 µM of 27.1%.

System: not listed separately
Assay: Immunosuppressive activity in Balb/c mouse T cells assessed as inhibition of concanavalin A-induced cell proliferation at 10^-5 M after 48 hrs by MTT assay
Type: functional
Settings: not given
In short: as §1
Molecule Cc1cc(OCc2cnnn2-c2ccc(Br)c3ccccc23)c(C)c2c1CC[C@H]1[C@H](C)C(=O)O[C@@H]21 has an inhibition at 10 µM of 48.6%.

System: not listed separately
Assay: Cytotoxicity against in Balb/c mouse B cells at 10^-6 M after 48 hrs by MTT assay
Type: cell-based
Settings: 1 µM
In short: as §1
For CC(=O)Oc1cc(C)c2c(c1C)[C@@H]1OC(=O)[C@@H](C)[C@@H]1CC2, the Activity was “Non-toxic”. In the case of Cc1cc(OCc2cnnn2-c2ccc3ccccc3c2)c(C)c2c1CC[C@H]1[C@H](C)C(=O)O[C@@H]21, the Activity is reported as “Non-toxic”. With Cc1cc(OCc2cnnn2-c2ccc(F)cc2)c(C)c2c1CC[C@H]1[C@H](C)C(=O)O[C@@H]21 the Activity was “Non-toxic”. In the case of Cc1cc(OCc2cnnn2-c2ccc(Br)c3ccccc23)c(C)c2c1CC[C@H]1[C@H](C)C(=O)O[C@@H]21, the Activity is reported as “Non-toxic”.

System: not listed separately
Assay: Immunostimulant activity in Balb/c mouse B cells assessed as inhibition of LPS-induced cell proliferation at 10^-5 M after 48 hrs by MTT assay
Type: functional
Settings: not given
In short: as §1
With Cc1cc(OCc2cnnn2-c2ccc(F)cc2)c(C)c2c1CC[C@H]1[C@H](C)C(=O)O[C@@H]21 the inhibition at 10 µM was 10%.

System: not listed separately
Assay: Immunosuppressive activity in Balb/c mouse B cells assessed as inhibition of LPS-induced cell proliferation at 10^-6 M after 48 hrs by MTT assay
Type: functional
Settings: not given
In short: as §1
Molecule CC(=O)Oc1cc(C)c2c(c1C)[C@@H]1OC(=O)[C@@H](C)[C@@H]1CC2 has an inhibition at 1 µM of 23.9%.

System: B
Assay: Immunosuppressive activity in Balb/c mouse B cells assessed as inhibition of LPS-induced cell proliferation after 48 hrs by MTT assay
Type: functional, cell-based
Settings: not given
In short: as §1
With CC(=O)Oc1cc(C)c2c(c1C)[C@@H]1OC(=O)[C@@H](C)[C@@H]1CC2 the inhibition was “Dose-dependent effect”.

System: not listed separately
Assay: Immunostimulant activity in Balb/c mouse T cells assessed as inhibition of concanavalin A-induced cell proliferation at 10^-5 M after 48 hrs by MTT assay
Type: functional
Settings: not given
In short: as §1
With CC(=O)Oc1cc(C)c2c(c1C)[C@@H]1OC(=O)[C@@H](C)[C@@H]1CC2 the inhibition at 10 µM was 26.8%. With Cc1cc(OCc2cnnn2-c2ccc3ccccc3c2)c(C)c2c1CC[C@H]1[C@H](C)C(=O)O[C@@H]21 the inhibition at 10 µM was 2.43%. Cc1cc(OCc2cnnn2-c2ccc(F)cc2)c(C)c2c1CC[C@H]1[C@H](C)C(=O)O[C@@H]21 gave an inhibition at 10 µM of 44.3%.

System: not listed separately
Assay: Cytotoxicity against in Balb/c mouse B cells at 10^-4 M after 48 hrs by MTT assay
Type: cell-based
Settings: 100 µM
In short: as §1
For CC(=O)Oc1cc(C)c2c(c1C)[C@@H]1OC(=O)[C@@H](C)[C@@H]1CC2, the Activity was “Non-toxic”. For Cc1cc(OCc2cnnn2-c2ccc3ccccc3c2)c(C)c2c1CC[C@H]1[C@H](C)C(=O)O[C@@H]21, the Activity was “Toxic”. In the case of Cc1cc(OCc2cnnn2-c2ccc(F)cc2)c(C)c2c1CC[C@H]1[C@H](C)C(=O)O[C@@H]21, the Activity is reported as “Non-toxic”. In the case of Cc1cc(OCc2cnnn2-c2ccc(Br)c3ccccc23)c(C)c2c1CC[C@H]1[C@H](C)C(=O)O[C@@H]21, the Activity is reported as “Toxic”.

System: not listed separately
Assay: Cytotoxicity against in Balb/c mouse T cells at 10^-6 M after 48 hrs by MTT assay
Type: cell-based
Settings: t-cell, 1 µM
In short: as §1
With CC(=O)Oc1cc(C)c2c(c1C)[C@@H]1OC(=O)[C@@H](C)[C@@H]1CC2 the Activity was “Non-toxic”. With Cc1cc(OCc2cnnn2-c2ccc3ccccc3c2)c(C)c2c1CC[C@H]1[C@H](C)C(=O)O[C@@H]21 the Activity was “Non-toxic”. For Cc1cc(OCc2cnnn2-c2ccc(F)cc2)c(C)c2c1CC[C@H]1[C@H](C)C(=O)O[C@@H]21, the Activity was “Non-toxic”. In the case of Cc1cc(OCc2cnnn2-c2ccc(Br)c3ccccc23)c(C)c2c1CC[C@H]1[C@H](C)C(=O)O[C@@H]21, the Activity is reported as “Non-toxic”.

System: not listed separately
Assay: Cytotoxicity against in Balb/c mouse T cells at 10^-4 M after 48 hrs by MTT assay
Type: cell-based
Settings: t-cell, 100 µM
In short: as §1
In the case of CC(=O)Oc1cc(C)c2c(c1C)[C@@H]1OC(=O)[C@@H](C)[C@@H]1CC2, the Activity is reported as “Non-toxic”. For Cc1cc(OCc2cnnn2-c2ccc3ccccc3c2)c(C)c2c1CC[C@H]1[C@H](C)C(=O)O[C@@H]21, the Activity was “Toxic”. For Cc1cc(OCc2cnnn2-c2ccc(F)cc2)c(C)c2c1CC[C@H]1[C@H](C)C(=O)O[C@@H]21, the Activity was “Non-toxic”. For Cc1cc(OCc2cnnn2-c2ccc(Br)c3ccccc23)c(C)c2c1CC[C@H]1[C@H](C)C(=O)O[C@@H]21, the Activity was “Toxic”.
